High-throughput results (PubChem)
DAGLB inhibitor – diacylglycerol lipase beta (human) inhibition; Q8NCG7; HEK293T DAGLB membrane lysate, EnzChek fluorogenic substrate; inhibition, % at 5.17 µM; 340,000 tested, 0.059% active; AID 504411; in the data active = inhibition above about 34%;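 note: 0% = enzyme with vehicle and 100% = wells lacking enzyme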
beta cell repl – induces beta-cell replication in MIN6 cells | proliferation, % at 10 µM | MIN6 cells proliferation, ATPlite luminescence, 48 h; cells starved in 0.2% serum; 100% = growth in 10% serum | 330,000 tested, 0.29% active;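 active = compounds whose signal lies at least 3.5 SD above the mean of all wells on their plate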;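 note: 0% = DMSO-treated cells in low-serum medium and 100% = 10% serum control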
NRP1-CendR mod – alters CendR peptide binding to human NRP-1; 360,000 tested, 0.85% active; FAM-RPARPAR peptide binding to NRP-1, fluorescence polarization; inhibition, % at 25 µM; O14786; AID 602438;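 active = inhibition or corrected inhibition above about 18%, plus a signal ratio from 0.5 to 1.5, limit read from the data, passing the limit was not always enough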
Target sequence (O14786 whole entry, looked up): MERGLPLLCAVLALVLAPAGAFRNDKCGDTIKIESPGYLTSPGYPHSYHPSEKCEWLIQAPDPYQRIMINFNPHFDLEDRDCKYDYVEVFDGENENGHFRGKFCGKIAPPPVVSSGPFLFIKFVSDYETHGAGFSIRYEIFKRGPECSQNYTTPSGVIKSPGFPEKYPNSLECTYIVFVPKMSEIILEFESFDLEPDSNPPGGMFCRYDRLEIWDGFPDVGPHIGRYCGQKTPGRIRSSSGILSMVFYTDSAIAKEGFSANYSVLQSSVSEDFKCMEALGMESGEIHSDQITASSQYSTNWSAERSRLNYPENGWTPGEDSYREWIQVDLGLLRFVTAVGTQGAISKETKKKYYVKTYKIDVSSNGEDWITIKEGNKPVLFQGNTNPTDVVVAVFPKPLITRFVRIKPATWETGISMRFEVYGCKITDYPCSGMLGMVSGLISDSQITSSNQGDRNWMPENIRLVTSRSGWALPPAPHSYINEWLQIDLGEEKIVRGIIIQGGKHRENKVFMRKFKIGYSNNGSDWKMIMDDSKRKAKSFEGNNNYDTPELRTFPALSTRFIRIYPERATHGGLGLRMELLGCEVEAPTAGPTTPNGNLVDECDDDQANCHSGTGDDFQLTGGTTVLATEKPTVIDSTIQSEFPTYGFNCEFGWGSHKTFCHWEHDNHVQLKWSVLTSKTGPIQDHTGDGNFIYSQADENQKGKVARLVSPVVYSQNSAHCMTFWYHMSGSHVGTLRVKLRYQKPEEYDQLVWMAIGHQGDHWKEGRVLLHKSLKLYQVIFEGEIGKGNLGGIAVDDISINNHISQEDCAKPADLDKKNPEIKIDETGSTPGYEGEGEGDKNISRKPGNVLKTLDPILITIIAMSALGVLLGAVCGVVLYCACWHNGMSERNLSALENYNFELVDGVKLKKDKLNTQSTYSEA
Myeloid diff 2 – promotes myeloid progenitor differentiation; ER-HoxA9 myeloid progenitors, lysozyme-GFP differentiation, flow cytometry; calls only at 10 µM; 360,000 tested, 1% active; AID 624256;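 active = normalized GFP-positive differentiation at or above the plate's own cutoff, the solvent-only control mean plus 3 SD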;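 note: cells exposed to compound for four days before flow analysis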
MT1-MMP act inh – inhibitors of human MT1-MMP activation; P50281; HT1080 RFP-PRO-GFP cells, GFP/RFP ratio fluorescence, overnight; percent of plate control window, DMSO zero; GFP/RFP ratio change, % at 20 µM; 360,000 tested, 0.061% active; AID 651647;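 active = GFP/RFP ratio change of at least 30% with cell ATP level not reduced by more than half and red fluorescence within 50% of control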
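Material: RFP-PRO-GFP reporter HT1080 cells. Dosing: single-point 20 µM compound, 1% DMSO. Controls: DMSO and RFP-L50D-GFP cell wells. Timing: cells overnight before dosing, compound overnight, 37 °C, 5% CO2. Measure: GFP/RFP fluorescence ratio.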
SENP1 inh – inhibitors of human SENP1 SUMO protease catalytic domain; Q9P0U3; recombinant SENP1 catalytic domain, CyPet-SUMO1-YPet FRET cleavage; inhibition, % at 10 µM; 360,000 tested, 0.21% active; AID 624204;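 active = inhibition at least 30% at 10 µM, raw YFP signal under a set limit, fluorescence ratio 0.5 to 1.5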;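 note: 0% = enzyme with DMSO and 100% = no enzyme wells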
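Test system: hSENP1 catalytic domain, recombinant; Amount: 20 pM final SENP1 enzyme; Medium: Tris pH 8 buffer plus EDTA, NaCl, BME, BSA, NP40, catalase; Schedule: 50 min enzyme reaction, room temperature, light-protected; Technique: FRET fluorescence in CFP and YFP emission channels; Controls: no-enzyme wells low, DMSO-plus-enzyme wells high control.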
Starred values were filed as active, the others as inactive; i = inactive; / = no result given; + = active, no number. Sampled rows, rich in hits. Any-hit rate of the full collection: about 2.4%.

SMILES	DAGLB inhibitor	beta cell repl	NRP1-CendR mod	Myeloid diff 2	MT1-MMP act inh	SENP1 inh
Cc1ccc(NC(=O)CSc2nccn2Cc2ccccc2)cc1C	-1	-3	0	i	0	1
CCC1=C(OC(=O)N(CC)CC)N2C(=O)OC(=NCC(=O)OC)[C@]2(C)[C@H]2C1=CC[C@H]1C(=O)N(CC(=O)OC)C(=O)[C@H]12	-1	-6	24*	i	-2	21
CCOc1c2ccc(C(=O)NCCCCc3ccccc3)cc2nn1C	-3	-2	6	i	-1	2
CC(C)(C)OC(=O)NCc1ccc(CNC(=O)c2nc[nH]c2C(=O)N2CCc3ccccc3C2)cc1	2	2	35*	i	7	0
CC(/C=N\NC(=O)c1cccnc1)c1ccccc1 (stereo unspecified)	1	-1	33*	/	5	2
Cc1cccc(CCNC(=O)CCS(=O)(=O)c2ccc3nc(C)sc3c2)c1	1	-1	-8	i	-4	-1
O=C(CCC(=O)n1ncc2ccccc21)N1CCCCC1	1	4	6	+	3	1
CCOC(=O)c1oc2ccc(S(=O)(=O)n3nc(-c4ccccc4)cc3N)cc2c1C	-4	-6	4	+	-5	2
Cc1ccc(C(=O)OCC(=O)c2ccc(Cl)s2)s1	-15	-1	34*	i	0	1
CCOc1ccccc1/C=C/c1onc(C)c1S(=O)(=O)N1CCC(C(=O)NC(C)(C)C)CC1	-11	-1	10	i	-6	2
Cc1ccc(C(=O)COC(=O)CCc2ccc(S(=O)(=O)N3CCCCC3)cc2)cc1	-2	-2	0	i	-1	-10
C[C@@H]1CN([C@H](C)CO)C(=O)c2cc(NC(=O)Nc3ccc(C(F)(F)F)cc3)ccc2O[C@H]1CN(C)C(=O)Nc1ccc(F)cc1	-1	/	6	+	13	1
Cc1ccc(NC(=O)c2ccccc2NS(=O)(=O)c2ccc(F)cc2)cc1S(=O)(=O)N1CCCCC1	8	-3	2	i	-42	4
COc1cccc(NC(=O)C2Cc3ccccc3CN2C(=O)c2ccco2)c1 (stereo unspecified)	0	-3	-13	i	4	-8
CCC1CCCCN1CCNS(=O)(=O)c1ccc2c(c1)oc(=O)n2C (stereo unspecified)	1	0	5	i	3	-5
Cc1ccc(Cn2cc(CN3CC(N4CCCCC4)CS3(=O)=O)nn2)cc1 (stereo unspecified)	/	/	1	i	6	1
CNc1cccc(-c2cc(OC)c(OC)c(OC)c2)n1	/	/	0	i	6	3
Cc1cc(/C=C(\C#N)c2nnc(N3CCOCC3)n2-c2ccccc2)c(C)n1-c1ccccc1	/	0	/	/	/	/
CC1=C(C(=O)Nc2ccccc2)C(c2ccc(C)o2)n2c(s/c(=C\c3ccco3)c2=O)=N1 (stereo unspecified)	0	-4	-3	+	4	22
O=S(=O)(c1ccc(NC(=S)N2CCCCC2)cc1)N1CCCCC1	-2	/	-10	i	5	5
O=C(O)c1c[nH]c2ccc(S(=O)(=O)N3CCN(c4ccc(F)cc4)CC3)cc2c1=O	13	-4	-14	i	1	-1
COc1ccccc1N1C(=O)C(Cl)=C(Nc2ccccc2O)C1=O	0	/	-68	i	-42	46*
Cc1cc(C)c2ccc(Cl)cc2n1	1	-5	7	i	11	0
Cc1ccc2cc(C#N)c(SCC(=O)N3CCCc4ccccc43)nc2c1C	-1	-3	24*	/	-6	-3
CCCCN(C)c1c(C)nc2ccc(C(=O)N(CC)CCN(C)C)cn12	/	/	9	i	-2	-22
SMILES	DAGLB inhibitor	beta cell repl	NRP1-CendR mod	Myeloid diff 2	MT1-MMP act inh	SENP1 inh
O=c1/c(=C\c2ccc(O)cc2)sc2n1C(c1ccccc1)C(c1ccccc1)=NN=2 (stereo unspecified)	0	-6	-138	+	-65	-28
Cc1nc(NC(=O)CSc2nnc(C3CC3)n2N)c(Cl)cc1Cl	0	8	-7	i	3	0
CC1(c2ccc(OC(F)F)cc2)NC(=O)N(CC(=O)Nc2ccc(OC(F)F)cc2)C1=O (stereo unspecified)	0	0	18*	i	3	-1
O=C(NCc1ccccc1)C1=C[C@@H](C2CC2)C[C@@H](OCc2ccc(CO)cc2)O1	-3	-3	21	i	0	1
COc1ccc(S(=O)(=O)N2CCN(c3nc(-c4cccnc4)nc4ccccc34)CC2)cc1	-8	-7	-14	i	-7	-3
COc1cc2c(cc1O)CC[n+]1cc3c(OC)c(OC)ccc3cc1-2	0	0	-2	i	0	-16
O=S(=O)(O)c1ccc2c(c1)C(C(Cl)(Cl)Cl)OC(C(Cl)(Cl)Cl)O2 (stereo unspecified)	10	/	-20	i	1	2
COCCNC(=O)C1CCCN(C(=O)c2ccc3c(c2)C(C)(C)CCC3(C)C)CC1 (stereo unspecified)	/	/	-1	i	3	4
COc1cc2ccc(CC(N)=O)cc2cc1OC	0	/	37*	i	1	-1
COc1ccc(N(C)C(=O)Nc2ccc3c(c2)nnn3C)cc1	1	0	-14	i	9	1
CC1CCC/C(=N\NC(=O)c2ccncc2)C1 (stereo unspecified)	1	1	30*	i	2	1
O=C(COC(=O)COc1ccc(Cl)cc1)Nc1ccc(F)c([N+](=O)[O-])c1	-7	0	-4	i	2	4
Cc1ccc(S(=O)(=O)N2C[C@]3(O)C[C@@H]4C(=O)N(c5ccccc5)C(=O)[C@@H]4C[C@]3(OC(=O)NC3CCCC3)C2)cc1	-1	/	-8	i	4	-2
O=C1CCCCC(=O)N(c2ccccc2)c2ccccc21	0	3	8	+	10	4
Cc1ccc(S(=O)(=O)NNC(=O)c2cccc(O)c2)cc1	2	-3	4	i	-1	1
CC(NC(=O)c1ccco1)C(c1cccs1)N1CCN(c2ccccc2F)CC1 (stereo unspecified)	-3	-1	-1	+	-1	0
Cc1ncc(CN2CCC(N3CCC(C(=O)N4CCCC4)CC3)CC2)s1	-8	0	0	i	0	-1
COc1cccc(NC(=O)N(C)C[C@H]2Oc3ncc(Br)cc3C(=O)N([C@H](C)CO)C[C@H]2C)c1	2	/	-10	i	5	0
COc1ccc2nc(N3C(=O)/C(=C/c4ccc(Cl)cc4)NC3=S)sc2c1	1	/	-117	i	-43	33*
O=C(NCCN1CCOCC1)c1ccc2c(c1)N(Cc1ccccc1F)C(=O)c1ccccc1S2	0	-4	5	+	-2	2
O=[N+]([O-])c1ccc(CSc2nnc(Cc3ccccc3)n2-c2ccc(F)cc2)cc1	-5	-3	10	+	-6	1
CCOC(=O)C1(Cc2ccccc2Cl)CCN(C(=O)CN2CCOC2=O)CC1	-2	-2	23*	i	0	0
